Several values for one entry are separate records, joined by “and”; a condition that tells them apart may be missing. Equal entries are not always repeated.
Legend:
[1] = The compound was evaluated for the dose to double the control plasma APTT value in the human plasma; format: functional
Summary of the method: (§1)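 Human blood was anticoagulated with one-tenth volume 3.8% trisodium citrate and centrifuged at 1300g for 20 min to give platelet-poor plasma. Plasma was spiked with compound at 0 to about 150 μM. It was activated 5 min at 37 °C with bovine cephalin (ellagic acid) reagent, and clotting was started with 20 mM CaCl2. Clot time was read on a coagulometer. Concentration doubling APTT was read from a concentration–APTT plot.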

Prothrombin [2] = biological target: Prothrombin (Bos taurus, UniProt P00735); assay: Inhibitory activity against bovine thrombin
Prothrombin [3] = biological target: T1, Prothrombin (Homo sapiens, UniProt P00734); assay: The compound was evaluated for the inhibitory activity against human thrombin
Summary of the method: (§2)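 Human thrombin (0.0625 U/mL final) in 0.05 M TRIS-HCl pH 8.4 with S-2238, started by enzyme. Absorbance slope at 405 nm was read over 30 s. A range-finding run at about 0.01–100 μM was followed by substrate at 3.125–100 μM with at least two inhibitor levels plus vehicle. DMSO was below 0.5%. Ki = [i]/(Kp/Km − 1) from double-reciprocal plots.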

[4] = The compound was evaluated for the dose to double the control plasma APTT value in the human plasma.; format: functional; summary of the method: as §1
Prothrombin [5] = biological target: T1, Prothrombin; assay: Inhibitory activity against human thrombin
Prothrombin [6] = biological target: T1, Prothrombin; assay: The compound was evaluated for the inhibitory activity against human thrombin.; summary of the method: as §2
Rattus norvegicus [7] = assay: Percentage inhibition on the platelet accumulation in the rat model of Arterial thrombosis at 2.0 dose (mg/kg); format: functional
Summary of the method: (§3)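 Rat dorsal aorta injury model. Rats received 111In-labelled platelets 24 h and 125I-fibrinogen 10 min before injury. The aorta was clamped with modified forceps for 1 min, then blood flowed 45 min. The vessel was excised, washed in 5% citrate and gamma-counted, and counts were converted to mg blood equivalents. Dosing was iv 1 min or sc 1 h before clamping. Result is % inhibition versus placebo accumulation, mean ± SEM, n = 5.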

[8] = The compound was evaluated for the APTT value expressed as multiplies of control and was measured at the termination of the experiment (45 min later) in the rat model of arterial thrombosis at 2.0 dose (mg/kg); format: functional
Summary of the method: (§4)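 Rat arterial thrombosis model with sc dosing 1 h before clamping the dorsal aorta. Blood was taken via carotid cannula into one-tenth volume 3.8% trisodium citrate just before clamping and at termination, 45 min later. APTT was measured on plasma and expressed as a multiple of control, mean ± SEM, n = 5.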

Rattus norvegicus [9] = assay: Percentage inhibition on the f fibrinogen accumulation in the rat model of Arterial thrombosis at 3.0 dose (mg/kg); format: functional; summary of the method: as §3
Rattus norvegicus [10] = assay: Percentage inhibition on venous stasis thrombosis in the rat at 1.0 dose (mg/kg); format: functional
Summary of the method: (§5)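 Rat acute venous stasis. The vessel was excised after 10 min and the thrombus weighed. Compound was dosed iv 2 min or sc 1 h before stasis. Result is % inhibition of mean control thrombus weight relative to placebo, mean ± SEM, n = 5.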

Rattus norvegicus [11] = assay: Percentage inhibition on venous stasis thrombosis in the rat at 6.0 dose (mg/kg); format: functional; summary of the method: as §5
[12] = The compound was evaluated for the APTT value expressed as multiplies of control and was measured at the termination of the experiment (45 min later) in the rat model of arterial thrombosis at 30.0 dose (mg/kg); format: functional; summary of the method: as §4
Rattus norvegicus [13] = assay: Percentage inhibition on the platelet accumulation in the rat model of Arterial thrombosis at 3.0 dose (mg/kg); format: functional; summary of the method: as §3
[14] = TThe compound was evaluated for the APTT value expressed as multiplies of control and was measured at the termination of the experiment (45 min later) in the rat model of arterial thrombosis at 10.0d ose (mg/kg); format: functional; summary of the method: as §4
[15] = The compound was evaluated for the APTT value expressed as multiplies of control and was measured at the termination of the experiment (45 min later) in the rat model of arterial thrombosis at 3.0 dose (mg/kg); format: functional; summary of the method: as §4
Rattus norvegicus [16] = assay: Percentage inhibition on the f fibrinogen accumulation in the rat model of Arterial thrombosis at 10.0 dose (mg/kg); format: functional; summary of the method: as §3
Rattus norvegicus [17] = assay: Percentage inhibition on the f fibrinogen accumulation in the rat model of Arterial thrombosis at 2.0 dose (mg/kg); format: functional; summary of the method: as §3
Trypsin II = biological target: T2, Trypsin II (Bos taurus, UniProt Q29463); assay: The compound was evaluated for the inhibitory activity against bovine trypsin
T2 sequence (Q29463 whole entry): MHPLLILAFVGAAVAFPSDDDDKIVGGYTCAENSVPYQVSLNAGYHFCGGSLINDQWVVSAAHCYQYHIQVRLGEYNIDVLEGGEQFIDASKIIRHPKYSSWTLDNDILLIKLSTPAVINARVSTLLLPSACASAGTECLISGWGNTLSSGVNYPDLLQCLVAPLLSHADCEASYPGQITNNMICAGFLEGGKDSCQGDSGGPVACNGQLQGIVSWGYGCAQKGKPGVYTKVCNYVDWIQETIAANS
Summary of the method: (§6)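 Chromogenic assay run as for thrombin, with S-2222 (trypsin) or S-2586 (chymotrypsin) as substrate. Enzymes were bovine. Buffer was 0.05 M TRIS-HCl, pH 8.4. Compound stocks were in DMSO (final below 0.5%). Rate was read at 405 nm over 30 s. Ki came from double-reciprocal plots across a range of substrate concentrations.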

Rattus norvegicus [18] = assay: Percentage inhibition on the platelet accumulation in the rat model of Arterial thrombosis at 0.3 dose (mg/kg); format: functional; summary of the method: as §3
Chymotrypsinogen A = Chymotrypsinogen A (Bos taurus, UniProt P00766); assay: The compound was evaluated for the inhibitory activity against bovine Chymotrypsinogen; summary of the method: as §6
Rattus norvegicus [19] = assay: Percentage inhibition on the platelet accumulation in the rat model of Arterial thrombosis at 10.0 dose (mg/kg); format: functional; summary of the method: as §3
Rattus norvegicus [20] = assay: Percentage inhibition on the f fibrinogen accumulation in the rat model of Arterial thrombosis at 1.0 dose (mg/kg); format: functional; summary of the method: as §3
Rattus norvegicus [21] = assay: Percentage inhibition on venous stasis thrombosis in the rat at 3.0 dose (mg/kg); format: functional; summary of the method: as §5
Rattus norvegicus [22] = assay: Percentage inhibition on the platelet accumulation in the rat model of Arterial thrombosis at 30.0 dose (mg/kg); format: functional; summary of the method: as §3
Rattus norvegicus [23] = assay: Percentage inhibition on venous stasis thrombosis in the rat at 0.1 dose (mg/kg); format: functional; summary of the method: as §5
[24] = TThe compound was evaluated for the APTT value expressed as multiplies of control and was measured at the termination of the experiment (45 min later) in the rat model of arterial thrombosis at 1.0 dose (mg/kg); format: functional; summary of the method: as §4
Rattus norvegicus [25] = assay: Percentage inhibition on the f fibrinogen accumulation in the rat model of Arterial thrombosis at 30.0 dose (mg/kg); format: functional; summary of the method: as §3
Plasminogen = Plasminogen (Homo sapiens, UniProt P00747); assay: The compound was evaluated for the inhibitory activity against human plasmin
Summary of the method: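 Human plasmin, S-2251 chromogenic substrate, 0.05 M TRIS-HCl pH 8.4. Run like the thrombin assay: DMSO stock (final below 0.5%), initial rate at 405 nm over 30 s, substrate varied across a range. Ki was calculated from Lineweaver-Burk intercepts of control and inhibited curves.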

Rattus norvegicus [26] = assay: Percentage inhibition on venous stasis thrombosis in the rat at 0.05 dose (mg/kg); format: functional; summary of the method: as §5
Rattus norvegicus [27] = assay: Percentage inhibition on venous stasis thrombosis in the rat at 2.0 dose (mg/kg); format: functional; summary of the method: as §5

Plasminogen, sequence (P00747 97-580 limits assumed): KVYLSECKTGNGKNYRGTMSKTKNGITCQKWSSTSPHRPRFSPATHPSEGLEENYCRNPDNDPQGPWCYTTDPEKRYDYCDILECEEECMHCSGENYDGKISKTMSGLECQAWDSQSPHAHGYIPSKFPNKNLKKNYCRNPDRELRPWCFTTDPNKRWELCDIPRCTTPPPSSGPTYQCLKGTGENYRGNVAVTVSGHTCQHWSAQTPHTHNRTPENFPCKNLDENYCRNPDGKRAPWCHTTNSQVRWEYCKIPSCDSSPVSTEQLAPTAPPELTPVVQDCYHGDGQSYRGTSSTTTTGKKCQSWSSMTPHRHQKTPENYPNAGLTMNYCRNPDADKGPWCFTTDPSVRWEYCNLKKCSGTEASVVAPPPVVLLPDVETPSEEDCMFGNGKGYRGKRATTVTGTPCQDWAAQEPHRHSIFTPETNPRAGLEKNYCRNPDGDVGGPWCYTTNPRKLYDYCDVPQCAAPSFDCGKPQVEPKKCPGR
Plasminogen, sequence (P00747 581-810 limits assumed): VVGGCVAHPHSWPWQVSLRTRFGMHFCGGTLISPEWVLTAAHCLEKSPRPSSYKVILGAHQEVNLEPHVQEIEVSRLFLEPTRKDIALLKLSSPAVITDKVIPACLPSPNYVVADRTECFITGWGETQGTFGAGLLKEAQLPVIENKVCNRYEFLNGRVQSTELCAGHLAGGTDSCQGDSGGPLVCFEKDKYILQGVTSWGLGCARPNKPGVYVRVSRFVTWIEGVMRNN

CC1CNc2c(cccc2S(=O)(=O)NC(CCCN=C(N)N)C(=O)N2CCC(CCCl)CC2)C1 (stereo not given)
IC200 [1]: 2.7 µM | Ki (Prothrombin [2]): 19 nM | Ki (Prothrombin [3]): 11 nM

CC1(C)CNc2c(cccc2S(=O)(=O)NC(CCCN=C(N)N)C(=O)N2CCC(CC(F)F)CC2)C1 (stereo not given)
IC200 [4]: 1.5 µM | Ki (Prothrombin [5]): 6 nM

CC1CNc2c(cccc2S(=O)(=O)NC(CCCN=C(N)N)C(=O)N2CCC(CCCCCCC(=O)O)CC2)C1 (stereo not given)
Ki (Prothrombin [2]): 1980 nM

CC1CNc2c(cccc2S(=O)(=O)NC(CCCN=C(N)N)C(=O)N2CCCC[C@H]2CO)C1 (stereo not given in full)
Ki (Prothrombin [2]): 23 nM

CC1CNc2c(cccc2S(=O)(=O)NC(CCCN=C(N)N)C(=O)N2CCC[C@H]2CO)C1 (stereo not given in full)
Ki (Prothrombin [2]): 80 nM

CC1CNc2c(cccc2S(=O)(=O)NC(CCCNC(=N)N)C(=O)N2CCC(CCCO)CC2)C1 (stereo not given)
Ki (Prothrombin [2]): 185 nM

CC1CNc2c(cccc2S(=O)(=O)NC(CCCNC(=N)N)C(=O)N2CCC[C@@H](CCO)C2)C1 (stereo not given in full)
Ki (Prothrombin [2]): 1350 nM

CC1(C)CNc2c(cc(Cl)cc2S(=O)(=O)NC(CCCN=C(N)N)C(=O)N2CCC(CC(F)F)CC2)C1 (stereo not given)
IC200 [4]: 6 µM | Ki (Prothrombin [5]): 12.1 nM

CC1CNc2c(cccc2S(=O)(=O)NC(CCCNC(=N)N)C(=O)N2Cc3ccccc3CC2CO)C1 (stereo not given)
Ki (Prothrombin [2]): 890 nM

CC1CNc2c(cccc2S(=O)(=O)NC(CCCN=C(N)N)C(=O)N2CCC(CCC(=O)NCCC(=O)O)CC2)C1 (stereo not given)
Ki (Prothrombin [2]): 310 nM | Ki (Prothrombin [6]): 280 nM

CC1(C)CNc2c(cc(Cl)cc2S(=O)(=O)NC(CCCN=C(N)N)C(=O)N2CCC(CCOC(=O)C(C)(C)C)CC2)C1 (stereo not given)
IC200 [1]: 8.5 µM | Ki (Prothrombin [2]): 56 nM

CC(C)(c1ccccc1)c1cccc(S(=O)(=O)NC(CCCNC(=N)N)C(=O)N2CCc3ccccc3C2)c1 (stereo not given)
Ki (Prothrombin [2]): 49 nM

CC1CNc2c(cccc2S(=O)(=O)NC(CCCNC(=N)N)C(=O)N2CCc3ccccc3C2)C1 (stereo not given)
Ki (Prothrombin [2]): 23 nM

CC1CNc2c(cccc2S(=O)(=O)NC(CCCN=C(N)N)C(=O)N2CCC(CCC(=O)O)CC2)C1 (stereo not given)
Ki (Prothrombin [2]): 18400 nM

CC1(C)CNc2c(cccc2S(=O)(=O)NC(CCCN=C(N)N)C(=O)N2CCC(CCF)CC2)C1 (stereo not given)
IC200 [4]: 2.1 µM | Ki (Prothrombin [5]): 5.7 nM

CC1CNc2c(cccc2S(=O)(=O)NC(CCCN=C(N)N)C(=O)N2CCC(CCO)CC2)C1 (stereo not given)
Ki (Prothrombin [2]): 52 nM

CC1CNc2c(cccc2S(=O)(=O)NC(CCCN=C(N)N)C(=O)N2CCC(CCOCCCC(=O)O)CC2)C1 (stereo not given)
Ki (Prothrombin [2]): 980 nM

CC1CNc2c(cccc2S(=O)(=O)NC(CCCN=C(N)N)C(=O)N2CCC(CCOC(=O)CC(=O)O)CC2)C1 (stereo not given)
Ki (Prothrombin [2]): 360 nM

CC1(C)CNc2c(cccc2S(=O)(=O)NC(CCCN=C(N)N)C(=O)N2CCC(CCO)CC2)C1 (stereo not given)
Inhibition (Rattus norvegicus [7]): 38.5% | APTT [8]: 1.5 and 1 | Inhibition (Rattus norvegicus [9]): 28.8% | Inhibition (Rattus norvegicus [10]): 100% and 50% | Inhibition (Rattus norvegicus [11]): 95.2% | APTT [12]: 2.5 | Inhibition (Rattus norvegicus [13]): 94.4% and 82% and 61.2% | APTT [14]: 1.7 | APTT [15]: 1.5 and 1.3 | Inhibition (Rattus norvegicus [16]): 45.5% | Inhibition (Rattus norvegicus [17]): 3.5% | Ki (Trypsin II): 7100 nM | IC200 [1]: 1.9 µM | Inhibition (Rattus norvegicus [18]): 58% and 36.4% | Ki (Chymotrypsinogen A): > 83000 nM | Inhibition (Rattus norvegicus [19]): 68.3% | Inhibition (Rattus norvegicus [20]): 24.2% | Inhibition (Rattus norvegicus [21]): 71.7% | Inhibition (Rattus norvegicus [22]): 69.8% | Inhibition (Rattus norvegicus [23]): 45.1% | APTT [24]: 1 | Inhibition (Rattus norvegicus [25]): 49.9% | Ki (Plasminogen): 210000 nM | Inhibition (Rattus norvegicus [26]): 2.3% | Inhibition (Rattus norvegicus [27]): 79.8%
